Measured values as given in ChEMBL document CHEMBL1148748, “Synthesis of specific bivalent probes that functionally interact with 5-HT(4) receptor dimers” (J Med Chem, 2007).

Key:
[1] = molecular target: T1, 5-hydroxytryptamine receptor 4 (Homo sapiens, UniProt Q13639); assay: Binding affinity to YFP fused 5HT4 receptor expressed in CHO cells; assay type: cell-based
[2] = molecular target: T1, 5-hydroxytryptamine receptor 4; assay: Activity at 5HT4 receptor fused with RLuc and YFP fusion proteins expressed in CHO cells by BRET dimerization assay relative to control; assay type: functional, cell-based; set-up: concentration or dose not given beside the values
Outline: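 CHO cells transiently cotransfected (Jet-PEI, 8 µg DNA per 100 mm dish) with C-terminal 5-HT4R-RLuc and 5-HT4R-YFP at equimolar amounts; membrane preparations incubated with ligand (1 µM, or dose-response) at 25 °C; coelenterazine h 5 µM final; 530/485 nm emission ratio minus RLuc-alone ratio gives BRET, in mBU; % of control; three experiments in duplicate.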

[3] = molecular target: T1, 5-hydroxytryptamine receptor 4; assay: Agonist activity at human 5HT4e receptor expressed in C6 cells assessed as cAMP accumulation relative to 5HT; assay type: functional, cell-based; set-up: concentration or dose not given beside the values
Outline: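 C6 glial cells stably expressing h5-HT4(e), serum-starved 4 h, preincubated 15 min with 5 mM theophylline plus 10 µM pargyline, then compound with or without 5-HT (1 µM) 15 min at 37 °C; stopped with ice-cold 20% perchloric acid, neutralized; cAMP by radioimmunoassay; expressed as % of 5-HT response; two experiments in triplicate.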

[4] = molecular target: T1, 5-hydroxytryptamine receptor 4; assay: Displacement of [3H]GR-113808 from human 5HT4e receptor expressed in C6 cells; assay type: cell-based
[5] = molecular target: T1, 5-hydroxytryptamine receptor 4; assay: Binding affinity to Rluc fused 5HT4 receptor expressed in CHO cells; assay type: cell-based

T1 sequence (Q13639 whole entry, the tested form may be a part): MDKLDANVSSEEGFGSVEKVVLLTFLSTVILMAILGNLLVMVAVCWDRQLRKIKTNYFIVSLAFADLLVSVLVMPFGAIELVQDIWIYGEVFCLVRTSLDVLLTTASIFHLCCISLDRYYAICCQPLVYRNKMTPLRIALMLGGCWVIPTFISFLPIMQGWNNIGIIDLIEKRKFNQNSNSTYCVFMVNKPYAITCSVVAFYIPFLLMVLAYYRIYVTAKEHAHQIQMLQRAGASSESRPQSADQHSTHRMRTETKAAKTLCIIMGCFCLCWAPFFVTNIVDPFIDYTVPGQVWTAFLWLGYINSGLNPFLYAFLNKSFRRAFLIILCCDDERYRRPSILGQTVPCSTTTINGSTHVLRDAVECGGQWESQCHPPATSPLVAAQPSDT

Compound | Ki [1] [nM] | Activity [2] [%] | Activity [3] [%] | Ki [4] [nM] | Ki [5] [nM]
Cn1cc(C(=O)OCC2CCN(CCNS(C)(=O)=O)CC2)c2ccccc21 | 0.7 | 99 | 1 |  | 
COc1cc(N)c(Cl)cc1C(=O)OCCN1CCC(CNC(=O)CN(CC#Cc2ccc(C#CCN(CC(=O)NCC3CCN(CCOC(=O)c4cc(Cl)c(N)cc4OC)CC3)C(=O)OC(C)(C)C)cc2)C(=O)OC(C)(C)C)CC1 |  | 107 | 49 | 44 | 
COc1cc(N)c(Cl)cc1C(=O)OCCN1CCC(CNC(=O)CN(CCCc2ccc(CCCN(CC(=O)NCC3CCN(CCOC(=O)c4cc(Cl)c(N)cc4OC)CC3)C(=O)OC(C)(C)C)cc2)C(=O)OC(C)(C)C)CC1 |  | 114 | 18 | 19 | 
COc1cc(N)c(Cl)cc1C(=O)OCCN1CCC(CNC(=O)CCCN(CCCc2cccc(CCCN(CCCC(=O)NCC3CCN(CCOC(=O)c4cc(Cl)c(N)cc4OC)CC3)C(=O)OC(C)(C)C)c2)C(=O)OC(C)(C)C)CC1 |  | 108 | 5 | 23 | 
COc1cc(N)c(Cl)cc1C(=O)OCCN1CCC(NC(=O)CCCCCCCCCCNC(=O)C2CCN(CCOC(=O)c3cc(Cl)c(N)cc3OC)CC2)CC1 |  | 110 | 5 |  | 
COc1cc(N)c(Cl)cc1C(=O)OCCN1CCC(NC(=O)CCCCCCCCCCNc2nc(NCCCCCCCCCCC(=O)NC3CCN(CCOC(=O)c4cc(Cl)c(N)cc4OC)CC3)nc(NCc3ccccc3)n2)CC1 |  | 114 | 12 |  | 
COc1cc(N)c(Cl)cc1C(=O)OCCN1CCC(NC(=O)CCCN(CC#Cc2ccc(C#CCN(CCCC(=O)NC3CCN(CCOC(=O)c4cc(Cl)c(N)cc4OC)CC3)C(=O)OC(C)(C)C)cc2)C(=O)OC(C)(C)C)CC1 |  | 106 | 35 | 18 | 
COc1cc(N)c(Cl)cc1C(=O)OCCN1CCC(CNC(=O)CCCN(CC#Cc2ccc(C#CCN(CCCC(=O)NCC3CCN(CCOC(=O)c4cc(Cl)c(N)cc4OC)CC3)C(=O)OC(C)(C)C)cc2)C(=O)OC(C)(C)C)CC1 |  | 115 | 1 | 25 | 
COc1cc(N)c(Cl)cc1C(=O)OCCN1CCC(NC(=O)CCCCCNC(=O)C2CCN(CCOC(=O)c3cc(Cl)c(N)cc3OC)CC2)CC1 |  | 108 | 46 | 7 | 
COc1cc(N)c(Cl)cc1C(=O)OCCN1CCC(NC(=O)CCCCCCCCCCN(CCCCCCCCCCC(=O)NC2CCN(CCOC(=O)c3cc(Cl)c(N)cc3OC)CC2)CC(=O)NCC2CCNCC2)CC1 |  | 114 | 10 |  | 
COc1cc(N)c(Cl)cc1C(=O)OCCN1CCC(CNC(=O)CCCN(CC#Cc2cccc(C#CCN(CCCC(=O)NCC3CCN(CCOC(=O)c4cc(Cl)c(N)cc4OC)CC3)C(=O)OC(C)(C)C)c2)C(=O)OC(C)(C)C)CC1 |  | 108 | 6 | 40 | 
COc1cc(N)c(Cl)cc1C(=O)OCCN1CCC(CNC(=O)CCCN(CCCc2ccc(CCCN(CCCC(=O)NCC3CCN(CCOC(=O)c4cc(Cl)c(N)cc4OC)CC3)C(=O)OC(C)(C)C)cc2)C(=O)OC(C)(C)C)CC1 |  | 115 | 9 | 15 | 
COc1cc(N)c(Cl)cc1C(=O)OCCN1CCC(NC(=O)CCCN(CCCc2ccc(CCCN(CCCC(=O)NC3CCN(CCOC(=O)c4cc(Cl)c(N)cc4OC)CC3)C(=O)OC(C)(C)C)cc2)C(=O)OC(C)(C)C)CC1 | 10 | 118 | 21 | 12 | 10
COc1cc(N)c(Cl)cc1C(=O)OCCN1CCC(CCNC(=O)CCCCCCCCCCC(=O)NCCC2CCN(CCOC(=O)c3cc(Cl)c(N)cc3OC)CC2)CC1 |  | 108 | 6 | 9 | 
COc1cc(N)c(Cl)cc1C(=O)OCCN1CCC(NC(=O)CCCN(CCCc2ccc(CCCN(CCCC(=O)NC3CCCCC3)C(=O)OC(C)(C)C)cc2)C(=O)OC(C)(C)C)CC1 |  | 105 | 17 | 34 | 
COc1cc(N)c(Cl)cc1C(=O)OCCN1CCC(NC(=O)CCCN(CC#Cc2cccc(C#CCN(CCCC(=O)NC3CCN(CCOC(=O)c4cc(Cl)c(N)cc4OC)CC3)C(=O)OC(C)(C)C)c2)C(=O)OC(C)(C)C)CC1 |  | 109 | 8 | 8 | 
COc1cc(N)c(Cl)cc1C(=O)OCCN1CCCCC1 |  | 101 | 45 |  | 
